In test [1] the target is T1, SERT (Homo sapiens, UniProt P31645). In kind it is cell-based.
The target in test [2] is T1, SERT. Kind of test: SERT efflux assay. As to conditions: for SERT efflux, single concentration: 10 μM, normalized to vehicle (0.1% DMSO = 0%) and 100 μM PCA = 100%. In kind it is cell-based. The procedure, abridged: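 hSERT-N1-pEYFP transfected (0.1 μg/well) into HEK293T cells (DMEM, 10% FBS) at seeding, 24 h before assay. In HBSS with 2 mM MgCl2, 2 mM CaCl2 and 5 mM HEPES at 37 °C, cells were loaded with 40 nM [3H]5-HT for 20 min, washed, then exposed 20 min to test compound (final 10 μM–1 nM, 0.1% DMSO). After washing and NaOH lysis, retained radioactivity was scintillation-counted. EC50/Span came from three-parameter log(agonist)-response fits.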

Test [3] deals with T1, SERT. Kind of test: NIMH PDSP radioligand binding, SERT. The following applies: 10 μM; N = 1 in quadruplicate.
The target of test [4] is T2, 5-HT3 receptors (Homo sapiens, UniProt P46098).
T2 sequence (P46098 24-478): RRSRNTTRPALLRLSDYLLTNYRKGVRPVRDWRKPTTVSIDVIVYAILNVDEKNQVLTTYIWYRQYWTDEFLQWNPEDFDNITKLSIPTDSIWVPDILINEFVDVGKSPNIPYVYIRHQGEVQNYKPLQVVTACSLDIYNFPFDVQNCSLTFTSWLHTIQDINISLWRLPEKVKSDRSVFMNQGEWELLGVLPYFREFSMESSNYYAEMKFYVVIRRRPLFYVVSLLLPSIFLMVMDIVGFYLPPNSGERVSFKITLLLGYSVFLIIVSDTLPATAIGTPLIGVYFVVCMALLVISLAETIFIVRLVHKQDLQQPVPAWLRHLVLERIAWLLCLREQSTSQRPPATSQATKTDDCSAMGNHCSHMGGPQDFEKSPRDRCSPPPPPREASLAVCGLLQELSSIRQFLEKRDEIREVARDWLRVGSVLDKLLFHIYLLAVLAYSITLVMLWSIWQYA
Kind of test: NIMH PDSP radioligand binding, 5-HT3. As to conditions: 10 μM; N = 1 in quadruplicate. The procedure, abridged:
(§1)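 Outsourced screen run by the NIMH Psychoactive Drug Screening Program across a broad target panel. Test compound at 10 μM; read-out was % inhibition of binding of a radiolabelled ligand specific to each target. Single experiment (N = 1) run in quadruplicate, with the averaged value reported.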

In test [5] the test system is sigma 1. Kind of test: NIMH PDSP radioligand binding, sigma 1. As to conditions: 10 μM; N = 1 in quadruplicate. The procedure, abridged:
as §1

For test [6], the system named is sigma 2. Kind of test: NIMH PDSP radioligand binding, sigma 2. The following applies: 10 μM; N = 1 in quadruplicate. The gist of the method:
as §1

The target in test [7] is DAT (Homo sapiens, UniProt Q01959). The test can be described thus: NIMH PDSP radioligand binding, DAT. As to conditions: 10 μM; N = 1 in quadruplicate. The gist of the method: as §1
Sequence of DAT (Q01959 whole entry, species assumed): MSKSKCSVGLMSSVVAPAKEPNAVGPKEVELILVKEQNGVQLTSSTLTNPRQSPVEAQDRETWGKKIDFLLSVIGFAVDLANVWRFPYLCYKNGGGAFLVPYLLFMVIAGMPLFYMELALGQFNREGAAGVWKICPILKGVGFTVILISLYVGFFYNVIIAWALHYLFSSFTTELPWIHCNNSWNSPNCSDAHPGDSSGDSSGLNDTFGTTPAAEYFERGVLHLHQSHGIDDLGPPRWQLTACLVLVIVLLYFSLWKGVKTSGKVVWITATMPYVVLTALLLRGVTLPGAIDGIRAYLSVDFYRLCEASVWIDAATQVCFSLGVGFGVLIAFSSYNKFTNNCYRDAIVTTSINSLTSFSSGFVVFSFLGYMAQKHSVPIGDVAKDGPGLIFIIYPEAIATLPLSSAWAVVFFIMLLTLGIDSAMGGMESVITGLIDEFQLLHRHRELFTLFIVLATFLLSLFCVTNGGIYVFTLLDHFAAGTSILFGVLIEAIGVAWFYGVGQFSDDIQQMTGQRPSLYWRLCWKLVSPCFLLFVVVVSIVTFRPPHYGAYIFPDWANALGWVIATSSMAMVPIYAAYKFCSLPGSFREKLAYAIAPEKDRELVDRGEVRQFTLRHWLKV
Test [8] concerns the target NET (Homo sapiens, UniProt P23975). The test can be described thus: NIMH PDSP radioligand binding, NET. As to conditions: 10 μM; N = 1 in quadruplicate. The gist of the method:
as §1

Test [9] addresses H1 (Homo sapiens, UniProt P35367). Kind of test: NIMH PDSP radioligand binding, H1. As to conditions: 10 μM; N = 1 in quadruplicate. The procedure, abridged: as §1
The target in test [10] is 5-HT2B (Homo sapiens, UniProt P41595). The test can be described thus: NIMH PDSP radioligand binding, 5-HT2B. As to conditions: 10 μM; N = 1 in quadruplicate. The procedure, abridged: as §1
Sequence of 5-HT2B (P41595 whole entry, species assumed): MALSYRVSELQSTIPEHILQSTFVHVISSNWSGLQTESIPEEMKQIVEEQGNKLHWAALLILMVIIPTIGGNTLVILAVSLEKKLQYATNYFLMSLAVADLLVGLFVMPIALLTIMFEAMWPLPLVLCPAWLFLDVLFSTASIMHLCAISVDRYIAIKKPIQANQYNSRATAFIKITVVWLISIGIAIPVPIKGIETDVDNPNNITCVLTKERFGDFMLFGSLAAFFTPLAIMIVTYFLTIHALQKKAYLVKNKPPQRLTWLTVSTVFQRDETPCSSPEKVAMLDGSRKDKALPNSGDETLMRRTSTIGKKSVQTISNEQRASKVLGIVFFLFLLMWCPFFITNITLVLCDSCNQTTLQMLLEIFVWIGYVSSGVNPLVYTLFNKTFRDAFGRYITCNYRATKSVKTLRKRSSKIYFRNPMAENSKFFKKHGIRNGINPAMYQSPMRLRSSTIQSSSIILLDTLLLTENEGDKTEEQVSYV
For test [11], the system named is adrenergic receptors. The test can be described thus: NIMH PDSP radioligand binding, adrenergic receptors. The following applies: 10 μM; N = 1 in quadruplicate. The gist of the method: as §1
The target of test [12] is T1, SERT. The following applies: cocaine 10 μM; value taken from a previous report; cited from earlier work.
In test [13] the target is SERT-PG^601,602AA (Homo sapiens, UniProt P31645, G602A/P601A). Kind of test: SERT pharmacochaperoning assay. It counts as cell-based. As to conditions: 20 μM, 24 h; normalized to vehicle (0.2% DMSO = 0%) and 20 μM noribogaine = 100%. The procedure, abridged: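 HEK293T cells (DMEM, 10% FBS) were transfected at seeding with the misfolding SERT-PG601,602AA plasmid (0.1 μg/well) and kept overnight at 37 °C, 5% CO2. They were then exposed 24 h to test compound at a final 20 μM (0.2% DMSO) in fresh medium. Four 10-min washes with supplemented HBSS preceded 10-min uptake of 40 nM [3H]5-HT. Cells were washed, lysed in 10 mM NaOH and scintillation-counted.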

Test [14] has as its target T1, SERT. As to conditions: cited from earlier work.
Test [15] deals with serotonin uptake. The following applies: cited from earlier work.
In test [16] the target is T1, SERT. As to conditions: cited from earlier work. This is another data set of the same source.
The mark [17] stands for this setting: concentration-response, compared to UCD0184.

Counter-ions that a name gives are not always drawn. Like-named read-outs stand apart in the source and are kept apart here.

Sequence of H1 (P35367 whole entry): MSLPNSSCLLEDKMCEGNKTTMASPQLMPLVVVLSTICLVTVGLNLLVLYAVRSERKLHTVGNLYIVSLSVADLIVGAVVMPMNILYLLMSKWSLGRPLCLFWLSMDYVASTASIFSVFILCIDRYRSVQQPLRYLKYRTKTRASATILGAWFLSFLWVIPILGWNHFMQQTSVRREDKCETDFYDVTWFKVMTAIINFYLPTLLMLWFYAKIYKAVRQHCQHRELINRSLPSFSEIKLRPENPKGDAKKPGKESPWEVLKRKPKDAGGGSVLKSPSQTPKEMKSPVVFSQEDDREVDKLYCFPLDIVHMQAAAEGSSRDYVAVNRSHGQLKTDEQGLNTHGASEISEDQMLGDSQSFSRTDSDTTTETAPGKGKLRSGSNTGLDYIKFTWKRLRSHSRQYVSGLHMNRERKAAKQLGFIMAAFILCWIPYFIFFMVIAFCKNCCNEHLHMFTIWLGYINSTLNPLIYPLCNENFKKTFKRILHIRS
Sequence of NET (P23975 whole entry): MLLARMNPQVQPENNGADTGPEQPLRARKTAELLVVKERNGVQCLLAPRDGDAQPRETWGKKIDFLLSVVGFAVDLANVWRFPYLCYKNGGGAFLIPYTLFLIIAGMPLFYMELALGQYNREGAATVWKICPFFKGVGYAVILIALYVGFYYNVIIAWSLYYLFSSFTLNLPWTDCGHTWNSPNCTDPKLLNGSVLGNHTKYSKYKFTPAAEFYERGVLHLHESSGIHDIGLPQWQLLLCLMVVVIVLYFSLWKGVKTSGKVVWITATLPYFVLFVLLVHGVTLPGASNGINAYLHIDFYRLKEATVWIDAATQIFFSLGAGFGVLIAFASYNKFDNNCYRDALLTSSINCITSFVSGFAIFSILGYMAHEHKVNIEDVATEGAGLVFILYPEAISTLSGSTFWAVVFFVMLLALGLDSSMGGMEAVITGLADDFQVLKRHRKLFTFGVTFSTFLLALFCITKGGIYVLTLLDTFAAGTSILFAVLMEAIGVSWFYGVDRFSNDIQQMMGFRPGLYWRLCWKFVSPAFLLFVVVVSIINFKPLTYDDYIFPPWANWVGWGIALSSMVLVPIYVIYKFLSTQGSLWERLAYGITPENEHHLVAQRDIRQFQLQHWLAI

For `CN1[C@@H]2C[C@@H](OC(=O)[C@H](CO)c3ccccc3)C[C@H]1[C@@H]1O[C@@H]12` [scopolamine, scopolamine hydrobromide trihydrate, reference compound], the “SERT inhibition, single concentration” value in [1] is given as “meaningful levels of SERT inhibition”.
As to `CN1C2C=C(c3c[nH]c4ccc(F)cc34)CC1CC2` (centres unmarked) [UCD0093], in test [1] (setting [17]), the “SERT inhibition potency and efficacy (in words)” value is “drastically increased SERT inhibition potency”. In [2] (setting [17]), the “SERT efflux potency and efficacy (in words)” value is given as “minimal effect on SERT efflux”. For the same compound, in test [3], the “% inhibition of radioligand binding at SERT (in words)” value was “substantial binding”. In test [4], the “% inhibition of radioligand binding at 5-HT3 (in words)” value is on record as “high affinity”. For the same compound, in test [5], the “% inhibition of radioligand binding at sigma 1 (in words)” value is listed as “potent ligands”. The “% inhibition of radioligand binding at sigma 2 (in words)” value in [6] is recorded as “potent ligands”. In test [7], the “% inhibition of radioligand binding at DAT (in words)” value was “potent ligands”. Besides, in [8], the “% inhibition of radioligand binding at NET (in words)” value is “potent ligands”. In addition, the “% inhibition of radioligand binding at H1 (in words)” value in test [9] is reported as “potent ligands”. Also, the “% inhibition of radioligand binding at 5-HT2B (in words)” value in [10] was “potent ligands”. The “% inhibition of radioligand binding at adrenergic receptors (in words)” value in test [11] is recorded as “potent ligands”.
For `COC(=O)[C@H]1[C@@H](OC(=O)c2ccccc2)C[C@@H]2CC[C@H]1N2C` [cocaine, (−)-cocaine hydrochloride], the “SERT inhibition, single concentration” value in test [12] is recorded as ~ 50%.
What is called EC50 is the concentration giving half of the maximal effect. Regarding `CN1C2C=C(c3c[nH]c4ccccc34)CC1CC2` (centres unmarked) [UCD0184], in test [1], the “SERT inhibition Span (Emax)” value came out at 105% and the “SERT inhibition, single concentration” value is “near full inhibition”. Also, the EC50 in test [1] (read-out: SERT inhibition EC50, concentration-response, HEK293T) came out at 1100 nM. For the same compound, the “SERT efflux, single concentration” value in test [2] (HEK293T) was “appreciable 5-HT efflux”. Besides, in [2] (SERT-transfected HEK293T cells), the “type of serotonin releasing agent (SRA): full or partial” value is recorded as “full”. Moreover, the “SERT efflux Span (Emax)” value in test [2] (concentration-response, normalized to vehicle 0% and 100 μM PCA 100%) is 75.1%. Besides, in test [2] (read-out: SERT efflux EC50, concentration-response, HEK293T), the 50% effective concentration (EC50) was 582 nM. The “SERT pharmacochaperoning efficacy compared to noribogaine” value in [13] was “did not act as a SERT pharmacochaperone”. The “% inhibition of radioligand binding at SERT (in words)” value in test [3] is reported as “substantial binding”. Moreover, the “% inhibition of radioligand binding at 5-HT3 (in words)” value in test [4] is given as “high affinity”. The “% inhibition of radioligand binding at sigma 1 (in words)” value in test [5] is recorded as “potent ligands”. In addition, the “% inhibition of radioligand binding at sigma 2 (in words)” value in test [6] is “potent ligands”. Besides, the “% inhibition of radioligand binding at DAT (in words)” value in test [7] was “potent ligands”. The “% inhibition of radioligand binding at NET (in words)” value in [8] is given as “potent ligands”. In addition, in test [9], the “% inhibition of radioligand binding at H1 (in words)” value is given as “potent ligands”. The “% inhibition of radioligand binding at 5-HT2B (in words)” value in test [10] is recorded as “potent ligands”. Also, the “% inhibition of radioligand binding at adrenergic receptors (in words)” value in test [11] is reported as “potent ligands”. Moreover, in [14], the “selectivity for SERT over DAT” value is given as “approximately 10 fold” and the “selectivity for SERT over NET” value is ~100 fold.
For `CN1C2CCC1CC(OC(=O)c1ccccc1)C2` (centres unmarked) [tropacocaine], in test [2] (HEK293T), the “SERT efflux, single concentration” value is recorded as “no effect”. Also, in test [15], the “serotonin uptake inhibition activity relative to cocaine (in words)” value was “reduced activity relative to cocaine”. Further, in [16], the “SERT binding affinity relative to cocaine (in words)” value was “reduced activity relative to cocaine”.

Values taken from publication PMC12398706 (ACS chemical neuroscience, 2025).
